A selection: hits, their analogues and other compounds. The true share with any hit is near 2.3%.
LGR2 inh: inhibitors of bursicon-induced Drosophila LGR2 receptor cAMP signaling; 0.35% of 380,000 active; HEK293 LGR2, CRE-luciferase, bursicon-stimulated, 4 h; inhibition, % at 9.99 µM; AID 720647;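 active means drop in luminescence signal, shown as inhibition above about 50% in the replicate tests, limit read from the data, passing the limit was not always enough; inconclusive means probably only some replicates passing the limit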;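 further: agonist challenge used bursicon conditioned medium at about half maximal strength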
Xi reactivation: activators of X-chromosome reactivation in mouse fibroblasts; 0.055% of 360,000 active; activation, % at 7.58 µM; XiGFP mouse fibroblasts, % GFP-positive cells imaging, 3 d; cells co-treated with 5-aza-dC sensitizer; scaled so ellipticine positive control = 100%; AID 743238;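 active means mean normalized replicate activation at least 10% and every replicate at or above 10%; inconclusive means only one of the two criteria met; inactive means mean below 10% and not all replicates reach 10%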;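 further: 0% = median of on-plate neutral control wells and 100% = ellipticine 6 µM median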
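System: SV40-immortalized XiGFP fibroblast cells, line 68-5-11 / Incubation: 3-day compound exposure, then 15 min fixation at room temperature / Compound: single concentration per compound, delivered by pin transfer / Buffer or medium: DMEM plus 5-aza-dC sensitizer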
TWEAK Fn14 block: TWEAK-Fn14 signaling inhibition | TWEAK-stimulated Fn14 reporter cells, luciferase luminescence, 8 h | inhibition, % at 10 µM | 2% of 360,000 active; in the data active means inhibition above about 50%
EWS-Fli inh: EWS/Fli transcriptional activity inhibition | inhibition, % at 12.6 µM | A673 NR0B1-luciferase reporter, viability-normalised | 0.67% of 350,000 active;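 active means mean inhibition of at least 50% after viability correction, with every replicate also passing that limit; inconclusive means mean reaches 50% but only one of two replicates passes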;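 further: firefly luciferase signal divided by Alamar Blue viability fluorescence both relative to DMSO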
TROY NFkB inh: blocks TROY-dependent signaling in reporter cells; Q293 LMP1-TROYcd NF-kB luciferase reporter, 4 h; inhibition, % at 10 µM; 0.98% of 360,000 active; AID 1347056;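 active means compounds whose plate-normalised and pattern-corrected inhibition of the luciferase reporter signal at the single screening dose is 50% or more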
FN deposit inh: fibronectin deposition inhibition; AH1F fibroblasts, Alexa488-fibronectin deposition fluorescence, overnight; inhibition, % at 12.6 µM; 0.086% of 350,000 active;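 active means mean inhibition across replicates of 30% or more, regardless of how many single replicates reach that level; inconclusive means mean under 30% yet at least half of replicates reach 30%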;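 further: positive control wells lacked labelled fibronectin entirely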
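material = AH1F fibroblast monolayer depositing Alexa488-labelled fibronectin into matrix | amount = 10000 AH1F cells/well | buffer or medium = DMEM plus 2% serum, read in PBS | incubation = 1 h cell adhesion before compound, then overnight fibronectin incubation | detection = fluorescence at 485 nm excitation, 525 nm emission | evaluation = percent inhibition as loss of matrix-bound fibronectin fluorescence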
Active calls of the source: *; ? = inconclusive; . = no result given.

SMILES	LGR2 inh	Xi reactivation	TWEAK Fn14 block	EWS-Fli inh	TROY NFkB inh	FN deposit inh
COc1ccc2cc3cc(C(=O)NCCN4CCc5ccccc5C4)sc3nc2c1	-12.7	-0.1	-38.3	-4.3	-84.9	4.2
Cc1ccc2nc(NC(=O)c3ccc(OCC4CCCO4)cc3)sc2c1 (stereo unspecified)	4.8	0.1	90.3*	-12.2	37.4	-8.0
O=C(Nc1ccc(Cl)c(Cl)c1)c1cccc(S(=O)(=O)NCc2cccnc2)c1	6.2	0.0	89.5*	.	63.6*	-12.3
[O-]C(=C(C(=S)Nc1cccc2ccccc12)[n+]1ccccc1)c1ccc2c(c1)OCCO2	.	.	102.9*	.	79.2*	.
COc1cc(/C=C/C=C2/CC/C(=C/C=C/c3ccc(O)c(OC)c3)C2=O)ccc1O	27.9	0.0	32.5	6.4	0.4	2.0
O=C1C=C(NC2=CC3OC(c4ccccc4)OCC3OC2=O)CCC1 (stereo unspecified)	59.2*	0.0	70.6*	-7.1	8.0	0.9
CCNc1nc(NCC)n2c(SC(C(=O)Nc3cc(Cl)cc(Cl)c3)c3ccccc3)nnc2n1 (stereo unspecified)	2.0	0.0	66.6*	.	47.2	0.6
O=C(C[C@@H]1CC[C@H](NS(=O)(=O)c2ccccc2)[C@@H](CO)O1)NCCN1CCCCC1	14.2	0.2	.	4.9	.	.
CCCOc1ccc(/C=C2/C(=O)ON=C2C)cc1OCC	16.0	0.1	4.0	25.7	-18.1	-3.8
CCCc1ccc(OC(=O)c2ccc(O)cc2Cl)cc1	-49.5	0.0	39.8	-119.6	57.5*	1.8
COc1ccc(-c2ccccc2[C@H]2[C@@H](C#N)N(C(=O)C3CCCC3)[C@@H]2CO)cc1	-8.4	0.3	.	2.8	.	-0.3
COc1ccc2c3c([nH]c2c1)[C@@H](CO)N(C(=O)CN(C)C)CC31CN(CC2CCCC2)C1	40.3	0.1	.	-6.9	.	.
O=[N+]([O-])c1cccc(-c2csc(N/N=C/c3cccc(O)c3)n2)c1	17.3	0.2	58.1*	-40.5	51.3*	1.8
COc1ccc(-[n+]2c(C)cc(/C=C3\Sc4ccccc4N3C)cc2C)cc1	-0.7	178.6*	5.3	36.6	29.3	-19.6
C[C@H]1CCCCO[C@@H](CN(C)Cc2ccc(C(=O)Nc3ccccc3N)cc2)[C@@H](C)CN([C@@H](C)CO)C(=O)c2cc(N(C)C)ccc2O1	.	1.0	.	.	.	.
c1ccc2c(c1)Nc1ccncc1S2	.	0.2	54.9*	-5.2	19.2	-1.2
C[C@@H]1CCCCO[C@@H](CN(C)Cc2ccccc2)[C@H](C)CN([C@@H](C)CO)C(=O)c2cc(NC(=O)Nc3ccc(F)cc3)ccc2O1	24.7	0.1	.	-2.7	.	.
COc1ccccc1NC(=O)COC(=O)c1cc2ccccc2cc1O	-7.3	0.4	-32.3	4.5	-4.2	.
O=C1C(F)=CC(COC(c2ccccc2)(c2ccccc2)c2ccccc2)OC1n1cc(F)c(=O)[nH]c1=O (stereo unspecified)	26.6*	-0.2	108.6*	69.4*	45.7	6.6
CCCc1ccc(-c2cc(C(=O)NN3CCOCC3)c3ccccc3n2)cc1	2.1	.	-9.2	.	-52.4	7.7
Cc1nn(-c2ccccc2)c(Cl)c1CN(C(=O)CCl)c1cccc2ccccc12	35.4	0.9	76.7*	38.1	1.3	23.7
CC(C)NC(=O)Nc1ccc2c(c1)C(=O)N([C@H](C)CO)C[C@H](C)[C@H](CN(C)Cc1ccc(C(=O)O)cc1)OCCCC[C@H](C)O2	7.9	0.4	.	-2.4	.	-2.7
COc1ccc(N(C(=O)c2ccco2)C(C(=O)NC2CCCCC2)c2cccs2)cc1OC (stereo unspecified)	.	.	77.3*	.	.	.
CCOc1cc(/C=C2\C(=O)ON=C2C)ccc1OCc1ccccc1	-7.4	0.5	60.6*	.	-16.7	-0.5
C[C@@H]1CCCCO[C@H](CN(C)C(=O)c2ccccc2)[C@H](C)CN([C@H](C)CO)C(=O)c2cc(NC(=O)c3ccccc3)ccc2O1	-0.4	0.1	.	.	.	-15.3

Assay outcomes from PubChem.
